ChEMBL document CHEMBL1649231, “In vitro activities of panduratin A against clinical Staphylococcus strains” (2009)
In brackets after ≈: the same amount, converted by molar mass.

Columns and labels:
Assay type in all cases: functional
[1] = tested on: Staphylococcus aureus; test: Antimicrobial activity against methicillin-resistant Staphylococcus aureus after 24 hrs by broth microdilution method
Method in brief: (§1)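 Clinical isolates came from blood, body fluids, genital secretions, pus or sputum, identified conventionally or by Vitek. MICs were run by CLSI M7-A6 broth microdilution in Mueller-Hinton broth with 5 × 10^5 CFU/ml inoculum. Agents were twofold serially diluted, starting from 10% DMSO. Drug-free and uninoculated controls were included. Plates were incubated aerobically at 37°C for 24 h; MIC is the lowest concentration giving no visible growth.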

[2] = tested on: Staphylococcus aureus; test: Antimicrobial activity against methicillin-susceptible Staphylococcus aureus after 24 hrs by broth microdilution method; method in brief: as §1
[3] = tested on: Staphylococcus simulans; test: Antimicrobial activity against methicillin-resistant coagulase-negative Staphylococcus simulans after 24 hrs by broth microdilution method; method in brief: as §1
[4] = tested on: Staphylococcus haemolyticus; test: Bactericidal activity against methicillin-resistant coagulase-negative Staphylococcus haemolyticus after 24 hrs by plate counting method; conditions: Staphylococcus haemolyticus, 24 h
[5] = tested on: Staphylococcus haemolyticus; test: Antimicrobial activity against methicillin-resistant coagulase-negative Staphylococcus haemolyticus after 24 hrs by broth microdilution method; method in brief: as §1
[6] = tested on: Staphylococcus epidermidis; test: Bactericidal activity against methicillin-resistant coagulase-negative Staphylococcus epidermidis after 24 hrs by plate counting method; conditions: Staphylococcus epidermidis, 24 h
[7] = tested on: Staphylococcus epidermidis; test: Antimicrobial activity against methicillin-resistant coagulase-negative Staphylococcus epidermidis after 24 hrs by broth microdilution method; method in brief: as §1
[8] = tested on: Staphylococcus hominis; test: Bactericidal activity against methicillin-resistant coagulase-negative Staphylococcus hominis after 24 hrs by plate counting method; conditions: Staphylococcus hominis, 24 h
[9] = tested on: Staphylococcus aureus; test: Bactericidal activity against methicillin-susceptible Staphylococcus aureus after 24 hrs by plate counting method
Method in brief: (§2)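 Clinical staphylococcal isolates from patient body fluids, blood, genital secretions, pus or sputum; species by conventional methods or Vitek. Twofold dilutions in Mueller-Hinton broth, inoculum 5 × 10^5 CFU/ml, 37°C aerobic 24 h (CLSI M7-A6 microdilution). About 100 μl from each well without visible growth spread on MHA; 37°C 24 h. MBC = lowest concentration giving no growth on agar.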

[10] = tested on: Staphylococcus hominis; test: Antimicrobial activity against methicillin-resistant coagulase-negative Staphylococcus hominis after 24 hrs by broth microdilution method; method in brief: as §1
[11] = tested on: Staphylococcus aureus; test: Bactericidal activity against methicillin-resistant Staphylococcus aureus after 24 hrs by plate counting method
[12] = tested on: Staphylococcus simulans; test: Bactericidal activity against methicillin-resistant coagulase-negative Staphylococcus simulans after 24 hrs by plate counting method; conditions: Staphylococcus simulans, 24 h; method in brief: as §2
[13] = tested on: Mammaliicoccus sciuri; test: Antimicrobial activity against methicillin-resistant coagulase-negative Staphylococcus sciuri after 24 hrs by broth microdilution method; method in brief: as §1
[14] = tested on: Mammaliicoccus sciuri; test: Bactericidal activity against methicillin-resistant coagulase-negative Staphylococcus sciuri after 24 hrs by plate counting method; conditions: Mammaliicoccus sciuri, 24 h; method in brief: as §2
[15] = tested on: Staphylococcus hominis; test: Antimicrobial activity against methicillin-susceptible coagulase-negative Staphylococcus hominis after 24 hrs by broth microdilution method; method in brief: as §1
[16] = tested on: Staphylococcus hominis; test: Bactericidal activity against methicillin-susceptible coagulase-negative Staphylococcus hominis after 24 hrs by plate counting method; method in brief: as §2
[17] = tested on: Staphylococcus epidermidis; test: Antimicrobial activity against methicillin-susceptible coagulase-negative Staphylococcus epidermidis after 24 hrs by broth microdilution method; method in brief: as §1
[18] = tested on: Staphylococcus epidermidis; test: Bactericidal activity against methicillin-susceptible coagulase-negative Staphylococcus epidermidis after 24 hrs by plate counting method; method in brief: as §2
[19] = tested on: Staphylococcus haemolyticus; test: Antimicrobial activity against methicillin-susceptible coagulase-negative Staphylococcus haemolyticus after 24 hrs by broth microdilution method; method in brief: as §1
[20] = tested on: Staphylococcus haemolyticus; test: Bactericidal activity against methicillin-susceptible coagulase-negative Staphylococcus haemolyticus after 24 hrs by plate counting method; method in brief: as §2
[21] = tested on: Staphylococcus simulans; test: Antimicrobial activity against methicillin-susceptible coagulase-negative Staphylococcus simulans after 24 hrs by broth microdilution method; method in brief: as §1
[22] = tested on: Staphylococcus simulans; test: Bactericidal activity against methicillin-susceptible coagulase-negative Staphylococcus simulans after 24 hrs by plate counting method; method in brief: as §2
[23] = tested on: Mammaliicoccus sciuri; test: Antimicrobial activity against methicillin-susceptible coagulase-negative Staphylococcus sciuri after 24 hrs by broth microdilution method; method in brief: as §1
[24] = tested on: Mammaliicoccus sciuri; test: Bactericidal activity against methicillin-susceptible coagulase-negative Staphylococcus sciuri after 24 hrs by plate counting method; method in brief: as §2

Cc1ccc(C(C)C)c(O)c1 [THYMOL]
MIC50 [1]: 128 µg/mL (≈ 852 µM)
MIC90 [1]: 128 µg/mL (≈ 852 µM)
MIC50 [2]: 128 µg/mL (≈ 852 µM)
MIC90 [2]: 128 µg/mL (≈ 852 µM)
MIC50 [3]: 64 µg/mL (≈ 426 µM)
MIC90 [3]: 128 µg/mL (≈ 852 µM)
MBC [4]: 64 µg/mL (≈ 426 µM)
MIC50 [5]: 64 µg/mL (≈ 426 µM)
MIC90 [5]: 128 µg/mL (≈ 852 µM)
MBC [6]: 64 µg/mL (≈ 426 µM)
MIC50 [7]: 64 µg/mL (≈ 426 µM)
MIC90 [7]: 128 µg/mL (≈ 852 µM)
MBC [8]: 64 µg/mL (≈ 426 µM)
MBC50 [9]: 256 µg/mL (≈ 1700 µM)
MBC90 [9]: 512 µg/mL (≈ 3410 µM)
MBC ([9]; Staphylococcus aureus, 24 h): 128 µg/mL (≈ 852 µM)
MIC50 [10]: 64 µg/mL (≈ 426 µM)
MIC90 [10]: 128 µg/mL (≈ 852 µM)
MBC50 [11]: 512 µg/mL (≈ 3410 µM)
MBC ([11]; Staphylococcus aureus, 24 h): 256 µg/mL (≈ 1700 µM)
MBC [12]: 64 µg/mL (≈ 426 µM)
MIC50 [13]: 64 µg/mL (≈ 426 µM)
MIC90 [13]: 128 µg/mL (≈ 852 µM)
MBC [14]: 64 µg/mL (≈ 426 µM)
MIC50 [15]: 64 µg/mL (≈ 426 µM)
MIC90 [15]: 64 µg/mL (≈ 426 µM)
MBC50 [16]: 256 µg/mL (≈ 1700 µM)
MBC90 [16]: 512 µg/mL (≈ 3410 µM)
MBC ([16]; Staphylococcus hominis, 24 h): 64 µg/mL (≈ 426 µM)
MIC50 [17]: 64 µg/mL (≈ 426 µM)
MIC90 [17]: 64 µg/mL (≈ 426 µM)
MBC50 [18]: 256 µg/mL (≈ 1700 µM)
MBC90 [18]: 512 µg/mL (≈ 3410 µM)
MBC ([18]; Staphylococcus epidermidis, 24 h): 64 µg/mL (≈ 426 µM)
MIC50 [19]: 64 µg/mL (≈ 426 µM)
MIC90 [19]: 64 µg/mL (≈ 426 µM)
MBC50 [20]: 256 µg/mL (≈ 1700 µM)
MBC90 [20]: 512 µg/mL (≈ 3410 µM)
MBC ([20]; Staphylococcus haemolyticus, 24 h): 64 µg/mL (≈ 426 µM)
MIC50 [21]: 64 µg/mL (≈ 426 µM)
MIC90 [21]: 64 µg/mL (≈ 426 µM)
MBC50 [22]: 256 µg/mL (≈ 1700 µM)
MBC90 [22]: 512 µg/mL (≈ 3410 µM)
MBC ([22]; Staphylococcus simulans, 24 h): 64 µg/mL (≈ 426 µM)
MIC50 [23]: 64 µg/mL (≈ 426 µM)
MIC90 [23]: 64 µg/mL (≈ 426 µM)
MBC50 [24]: 256 µg/mL (≈ 1700 µM)
MBC90 [24]: 512 µg/mL (≈ 3410 µM)
MBC ([24]; Mammaliicoccus sciuri, 24 h): 64 µg/mL (≈ 426 µM)
